We go through 17 molecules from ChEMBL document CHEMBL4261529, “Rational design and optimization of selenophenes with basic side chains as novel potent selective estrogen receptor modulators (SERMs) for breast cancer therapy” (Medchemcomm, 2017).

What is called IC50 is the concentration needed to halve the response being measured. By EC50 is commonly meant the concentration giving half of the maximal effect.

In experiment [1] the target is T1, Estrogen receptor beta (Homo sapiens, UniProt Q92731). The experiment can be described thus: Binding affinity to human ERbeta LBD expressed in Escherichia coli BL21(DE3) after 2 hrs by fluorescence tracer coumestrol based competitive fluorometric binding assay relative to 17beta-estradiol.
The target of experiment [2] is T2, Estrogen receptor (Homo sapiens) (UniProt P03372).
T2 sequence (whole entry): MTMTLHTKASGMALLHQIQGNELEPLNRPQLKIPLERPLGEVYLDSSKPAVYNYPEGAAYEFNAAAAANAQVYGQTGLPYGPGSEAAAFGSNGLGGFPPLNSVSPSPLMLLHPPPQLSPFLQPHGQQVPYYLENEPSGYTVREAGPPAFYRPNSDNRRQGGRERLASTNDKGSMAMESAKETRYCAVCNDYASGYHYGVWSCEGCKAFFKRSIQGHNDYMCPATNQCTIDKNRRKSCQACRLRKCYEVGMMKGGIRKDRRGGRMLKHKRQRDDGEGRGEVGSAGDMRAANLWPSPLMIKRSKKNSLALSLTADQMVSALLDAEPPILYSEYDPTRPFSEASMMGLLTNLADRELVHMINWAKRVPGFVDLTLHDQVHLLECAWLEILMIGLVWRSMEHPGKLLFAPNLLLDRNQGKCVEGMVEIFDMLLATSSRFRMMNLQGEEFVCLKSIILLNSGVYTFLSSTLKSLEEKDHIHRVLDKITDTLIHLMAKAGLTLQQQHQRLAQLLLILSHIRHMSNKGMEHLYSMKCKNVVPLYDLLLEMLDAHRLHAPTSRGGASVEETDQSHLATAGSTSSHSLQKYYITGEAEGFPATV
The experiment is described as follows: Binding affinity to human ERalpha LBD expressed in Escherichia coli BL21(DE3) after 2 hrs by fluorescence tracer coumestrol based competitive fluorometric binding assay relative to 17beta-estradiol.

The target of experiment [3] is T1, Estrogen receptor beta. The experiment can be described thus: Antagonist activity at ERbeta (unknown origin) expressed in HEK293T cells assessed as inhibition of 17beta-estradiol stimulated transcriptional activity after 24 hrs by dual luciferase reporter gene assay relative to 17beta-estradiol. Format: cell-based. The method in brief:
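ERβ expression vector (100 ng) plus 300 ng 3×ERE-luciferase reporter, calcium phosphate transfection into HEK293T cells plated in phenol red-free DMEM with 10% FBS. Next day, treated in triplicate with increasing doses (up to 10–5 M). For antagonist mode, 10 nM estradiol was co-added. Luciferase read 24 h later.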
In general terms: A reporter such as luciferase makes a cellular process visible.

The target of experiment [4] is T1, Estrogen receptor beta. The experiment is described as follows: Antagonist activity at ERbeta (unknown origin) expressed in HEK293T cells assessed as inhibition of 17beta-estradiol stimulated transcriptional activity after 24 hrs by dual luciferase reporter gene assay. Format: cell-based. The method in brief:
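HEK293T cells kept in DMEM with 10% FBS, plated in phenol red-free DMEM/10% FBS. Calcium phosphate co-transfection with 300 ng 3×ERE-luciferase reporter and 100 ng ERβ expression vector. Next day, cells stimulated with 10 nM estradiol plus increasing compound doses (up to 10–5 M), in triplicate. Luciferase read after 24 h.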

For experiment [5], the target named is T3, Estrogen receptor (Homo sapiens, UniProt P03372).
T3 sequence (P03372 whole entry): T2 sequence (whole entry)
The experiment can be described thus: Antagonist activity at ERalpha (unknown origin) expressed in HEK293T cells assessed as inhibition of 17beta-estradiol stimulated transcriptional activity after 24 hrs by dual luciferase reporter gene assay. Format: cell-based.

For experiment [6], the species on record is Homo sapiens. The experiment is described as follows: Ratio of relative binding affinity for human ERalpha LBD to relative binding affinity to human ERbeta LBD.
Experiment [7] deals with MCF7. The experiment is described as follows: Antiproliferative activity against human MCF7 cells after 72 hrs by MTT assay. It is filed as functional, cell-based. The settings on record: MCF7, 72 h. In outline:
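MCF-7 (ATCC), kept in DMEM with 10% FBS, were treated in triplicate for 72 h. IC50 is the average of at least three independent experiments ± SD.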
Background: Tetrazolium dyes change colour on reduction, which living cells bring about.

Experiment [8] addresses T3, Estrogen receptor. The experiment is described as follows: Agonist activity at ERalpha (unknown origin) expressed in HEK293T cells assessed as transcriptional activity after 24 hrs by dual luciferase reporter gene assay. Format: cell-based.

Molecules are shown by their SMILES.

T1 sequence (Q92731 whole entry, the tested form may be a part): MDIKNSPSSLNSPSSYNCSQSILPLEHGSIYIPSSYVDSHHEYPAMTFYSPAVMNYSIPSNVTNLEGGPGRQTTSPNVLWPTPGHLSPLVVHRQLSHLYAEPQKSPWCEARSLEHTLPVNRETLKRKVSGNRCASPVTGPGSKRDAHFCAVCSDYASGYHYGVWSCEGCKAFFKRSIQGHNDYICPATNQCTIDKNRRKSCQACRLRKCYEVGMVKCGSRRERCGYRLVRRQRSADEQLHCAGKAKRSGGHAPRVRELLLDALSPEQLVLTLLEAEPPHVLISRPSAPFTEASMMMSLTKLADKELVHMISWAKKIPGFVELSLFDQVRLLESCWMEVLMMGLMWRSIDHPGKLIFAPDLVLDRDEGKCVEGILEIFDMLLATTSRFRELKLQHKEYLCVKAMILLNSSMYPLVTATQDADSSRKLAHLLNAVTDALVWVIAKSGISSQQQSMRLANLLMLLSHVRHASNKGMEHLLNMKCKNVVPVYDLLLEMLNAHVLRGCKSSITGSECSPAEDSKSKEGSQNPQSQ

Turning to `Cc1cc(-c2c[se]cc2-c2ccc(O)c(C)c2)ccc1O`, the figures for the RBA in experiment [1] and in experiment [2] were 0.62% and 0.71%, respectively.
In the case of `Oc1ccc(-c2c[se]cc2-c2ccc(O)cc2)cc1`, the RBA came out at 2.01% in experiment [1] and 0.32% in experiment [2].
With `Oc1ccc(-c2c[se]cc2-c2ccc(OCCN3CCCCC3)cc2Cl)c(Cl)c1`, the RBA in experiment [1] is 18.4%; in experiment [2], 5.38%. Also, the Efficacy in experiment [3] was determined as 37.7%. The values for the IC50 in experiment [4], in experiment [5] and in experiment [7] were 0.331 µM, 0.413 µM and 14.1 µM, respectively. Besides, the Ratio in experiment [6] is 0.29.
As to `Oc1ccc(-c2ccc(-c3ccc(OCCN4CCCC4)cc3Cl)[se]2)c(Cl)c1`, the figures for the RBA in experiment [1] and in experiment [2] were 23.6% and 4.59%, respectively. Moreover, in experiment [3], the Efficacy came to 49.4%. Further, the IC50 in experiment [4] was 0.299 µM; in experiment [5], 0.415 µM; in experiment [7], 7.81 µM. Moreover, the Ratio in experiment [6] amounted to 0.19.
Consider `Oc1ccc(-c2ccc(-c3ccc(OCCN4CCCCC4)cc3F)[se]2)c(F)c1`, for which the RBA was 0.63% in experiment [1] and 6.89% in experiment [2]. The Efficacy in experiment [3] worked out at 75.4%. For the same molecule, the results for the half-inhibitory concentration (IC50) in experiment [4] and in experiment [7] were 1.94 µM and more than 100 µM, respectively. For the same molecule, the half-maximal effective concentration (EC50) in experiment [8] stood at 0.204 µM. Also, the Ratio in experiment [6] amounted to 10.9.
On to `Cc1cc(-c2c[se]cc2-c2ccc(OCCN3CCCCC3)c(C)c2)ccc1O`, for which the RBA in experiment [1] and in experiment [2] was less than 0.1% in each case. In experiment [3], the Efficacy was found to be 30.3%. The figures for the IC50 in experiment [4] and in experiment [7] were 0.415 µM and more than 100 µM, respectively. Besides, in experiment [8], the EC50 came out at 0.721 µM.
Turning to `Oc1ccc(-c2c[se]cc2-c2ccc(O)c(F)c2)cc1F`, the results for the RBA in experiment [1] and in experiment [2] were 1.56% and 0.58%, respectively.
Consider `Oc1ccc(-c2ccc(-c3ccc(OCCN4CCCCC4)cc3Cl)[se]2)c(Cl)c1`, for which the RBA in experiment [1] and in experiment [2] was less than 0.1% throughout. Moreover, the Efficacy in experiment [3] stood at 24.9%. Besides, the IC50 in experiment [4] is 2.96 µM; in experiment [7] it was more than 100 µM. Moreover, the EC50 in experiment [8] is 0.911 µM.
With `Cc1cc(O)ccc1-c1ccc(-c2ccc(O)cc2C)[se]1`, the results for the RBA in experiment [1] and in experiment [2] were 11.1% and 5.6%, respectively.
For `Cc1cc(O)ccc1-c1c[se]cc1-c1ccc(O)cc1C`, in that order: 6.7% and 0.27%.
Turning to `Oc1ccc(-c2c[se]cc2-c2ccc(OCCN3CCCC3)cc2Cl)c(Cl)c1`, the RBA in experiment [1] was 23.3%; in experiment [2] it was less than 0.1%. In experiment [3], the Efficacy was found to be 68.1%. Also, the figures for the IC50 in experiment [4], in experiment [5] and in experiment [7] were 1.16 µM, 0.769 µM and 10.9 µM, respectively. In experiment [6], the Ratio is less than 0.1.
Regarding `Oc1ccc(-c2ccc(-c3ccc(O)cc3)[se]2)cc1`, the values for the RBA in experiment [1] and in experiment [2] were 2.87% and 0.61%, respectively.
As to `Oc1ccc(-c2ccc(-c3ccc(O)cc3Cl)[se]2)c(Cl)c1`, the RBA in experiment [1] is 12.7%; in experiment [2], 6.11%. Besides, in experiment [6], the Ratio was 0.48.
Take `Oc1ccc(-c2ccc(-c3ccc(O)cc3F)[se]2)c(F)c1`: the RBA in experiment [1] worked out at 24.3%; in experiment [2], 5.9%.
Turning to `Cc1cc(O)ccc1-c1c[se]cc1-c1ccc(OCCN2CCCC2)cc1C`, the RBA in experiment [1] worked out at 0.46%; in experiment [2], 1.65%. The Efficacy in experiment [3] was determined as 66.7%. The IC50 amounted to 0.043 µM in experiment [4], 0.179 µM in experiment [5] and 16.6 µM in experiment [7]. In experiment [6], the Ratio came out at 3.6.
Take `Cc1cc(O)ccc1-c1cc(-c2ccc(OCCN3CCCC3)cc2)c(-c2ccc(O)cc2C)[se]1`: the RBA in experiment [1] was 3.4%; in experiment [2], 13.8%. In addition, the Efficacy in experiment [3] is 170%. For the same molecule, the figures for the IC50 in experiment [4], in experiment [5] and in experiment [7] were 0.016 µM, 0.013 µM and 7.05 µM, respectively. In addition, the Ratio in experiment [6] was determined as 4.06.
Take `Oc1ccc(-c2c[se]cc2-c2ccc(OCCN3CCCCC3)c(F)c2)cc1F`: the RBA is 15.3% in experiment [1] and 4.82% in experiment [2]. For the same molecule, in experiment [3], the Efficacy turned out to be 45%. For the same molecule, the IC50 turned out to be 0.54 µM in experiment [4], 0.069 µM in experiment [5] and 15.6 µM in experiment [7]. The Ratio in experiment [6] worked out at 0.32.
